Legend:
Vero = assay: Cytotoxicity against African green monkey Vero cells infected with Middle East respiratory syndrome coronavirus MERS-CoV/KOR/KNIH/002_05_2015 assessed as reduction in cell viability; format: cell-based; settings: chlorocebus sabaeus
[1] = system: Middle East respiratory syndrome-related coronavirus; assay: Antiviral activity against Middle East respiratory syndrome coronavirus MERS-CoV/KOR/KNIH/002_05_2015 infected in African green monkey Vero cells assessed as reduction in virus induced cytopathic effect after 24 hrs by immunofluorescence assay; format: functional, organism-based; settings: MERS-CoV/KOR/KNIH/002_05_2015, Vero
[2] = Cytotoxicity against mouse L929 cells; format: cell-based
In short: (§1)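 Cytotoxicity values are given in µM, each against a named cell line: Vero (African green monkey kidney), HFL-1 (human embryonic lung), L929 (NCTC clone 929 mouse fibroblast), NIH 3T3 (mouse embryonic fibroblast) and CHO-K1 (Chinese hamster ovary).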

[3] = Half life in rat at 2 mg/kg, iv; format: ADME, organism-based; settings: in vivo
In short: (§2)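 Rats were dosed intravenously at 2 mg/kg or orally at 5 mg/kg. Each parameter is the mean of experiments in three rats.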

[4] = Clearance in rat at 2 mg/kg, iv; format: ADME, organism-based; settings: in vivo; in short: as §2
[5] = Oral bioavailability in rat at 5 mg/kg; format: ADME, organism-based; settings: in vivo; in short: as §2
[6] = Cytotoxicity against human HFL-1 cells; format: cell-based, HFL1; in short: as §1
[7] = AUC in rat at 2 mg/kg, iv; format: ADME, organism-based; parameters: dose 2 mg/kg; settings: in vivo
In short: (§3)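 Rat pharmacokinetic study with separate intravenous (2 mg/kg) and oral (5 mg/kg) dosing arms; reported parameters are means from three rats per experiment.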

[8] = Metabolic stability in human microsomes assessed as parent compound remaining incubated for 30 mins; format: ADME, Microsome; settings: read-out: Stabilty
In short: (§4)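 Mouse or human liver microsomes were incubated with the compound for 30 min. The read-out is the percentage of original compound remaining.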

in vivo = settings: rat, po, 5 mg/kg
[9] = Metabolic stability in mouse microsomes assessed as parent compound remaining incubated for 30 mins; format: ADME, Microsome; settings: read-out: Stabilty; in short: as §4
[10] = Cytotoxicity against mouse NIH/3T3 cells; format: cell-based, NIH3T3; in short: as §1
[11] = AUC in rat at 5 mg/kg, po; format: ADME, organism-based; parameters: dose 5 mg/kg; settings: in vivo; in short: as §3
[12] = Cmax in rat at 5 mg/kg, po; format: ADME, organism-based; parameters: route oral, dose 5 mg/kg; settings: in vivo; in short: as §2
[13] = target: Voltage-gated inwardly rectifying potassium channel KCNH2 (Homo sapiens, UniProt Q12809); assay: Modulation of human ERG
Chain of Voltage-gated inwardly rectifying potassium channel KCNH2 (Q12809 whole entry): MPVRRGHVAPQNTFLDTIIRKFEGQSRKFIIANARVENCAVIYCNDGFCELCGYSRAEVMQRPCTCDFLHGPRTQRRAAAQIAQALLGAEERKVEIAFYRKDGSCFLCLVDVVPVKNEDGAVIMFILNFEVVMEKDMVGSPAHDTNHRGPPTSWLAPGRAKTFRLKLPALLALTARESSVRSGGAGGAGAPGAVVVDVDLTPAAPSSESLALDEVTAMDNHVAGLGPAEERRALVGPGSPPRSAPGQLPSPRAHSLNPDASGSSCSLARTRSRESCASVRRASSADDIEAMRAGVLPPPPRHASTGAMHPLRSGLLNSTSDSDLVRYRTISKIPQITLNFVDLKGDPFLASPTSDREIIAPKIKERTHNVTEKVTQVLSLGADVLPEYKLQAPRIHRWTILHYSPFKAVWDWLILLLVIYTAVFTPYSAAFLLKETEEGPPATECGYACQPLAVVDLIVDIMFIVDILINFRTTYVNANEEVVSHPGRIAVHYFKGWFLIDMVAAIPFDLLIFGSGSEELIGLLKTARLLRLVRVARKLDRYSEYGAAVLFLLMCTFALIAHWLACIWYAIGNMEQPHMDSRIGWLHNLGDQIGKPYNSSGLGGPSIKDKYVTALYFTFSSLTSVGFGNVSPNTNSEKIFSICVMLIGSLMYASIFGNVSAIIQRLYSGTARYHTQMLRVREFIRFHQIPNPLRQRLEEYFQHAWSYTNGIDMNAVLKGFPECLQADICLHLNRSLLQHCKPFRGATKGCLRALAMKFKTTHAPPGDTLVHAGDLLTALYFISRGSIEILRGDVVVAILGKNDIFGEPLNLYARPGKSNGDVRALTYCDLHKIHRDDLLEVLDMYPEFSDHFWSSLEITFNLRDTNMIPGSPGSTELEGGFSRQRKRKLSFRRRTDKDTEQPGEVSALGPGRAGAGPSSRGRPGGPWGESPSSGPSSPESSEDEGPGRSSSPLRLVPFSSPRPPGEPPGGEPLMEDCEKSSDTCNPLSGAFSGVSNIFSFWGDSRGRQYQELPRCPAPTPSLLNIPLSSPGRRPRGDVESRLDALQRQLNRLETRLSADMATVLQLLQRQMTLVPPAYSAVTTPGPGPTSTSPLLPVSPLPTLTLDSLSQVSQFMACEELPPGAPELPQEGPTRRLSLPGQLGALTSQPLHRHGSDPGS

[14] = Volume of distribution at steady state in rat at 2 mg/kg, iv; format: ADME, organism-based; settings: in vivo, read-out: Vdss; in short: as §2
[15] = Cytotoxicity against African green monkey Vero cells; format: cell-based; settings: chlorocebus sabaeus; in short: as §1
[16] = Cytotoxicity against CHO-K1 cells; format: cell-based, Cricetulus griseus; settings: chinese hamster; in short: as §1
[17] = Half life in rat at 5 mg/kg, po; format: ADME, organism-based; settings: in vivo; in short: as §2

Row | SMILES | CC50 (Vero) | IC50 [1] | other results
1 | COc1cccc(CNc2ccc3ncnc(Nc4ccc(C#N)cc4)c3c2)c1 | > 25 µM | > 25 µM | –
2 | N#Cc1ccc(CNc2ccc3ncnc(Nc4ccc(F)c(Cl)c4)c3c2)cc1 | > 25 µM | 4.8 µM | –
3 | Fc1ccc(Nc2ncnc3ccc(NCc4cccc(C(F)(F)F)c4)cc23)cc1Cl | 9.2 µM | 2.3 µM | –
4 | N#Cc1cccc(C(=O)Nc2ccc3ncnc(Nc4ccc(F)c(Cl)c4)c3c2)c1 | – | > 25 µM | –
5 | N#Cc1cccc(/C=C/C(=O)Nc2ccc3ncnc(Nc4ccc(F)c(Cl)c4)c3c2)c1 | – | > 25 µM | –
6 | N#Cc1cccc(CNc2ccc3ncnc(Nc4ccc(F)c(Cl)c4)c3c2)c1 | – | 0.157 µM | CC50 [2]: > 100 µM; half-life [3]: 354 min; clearance [4]: 28.8 mL/min/kg; bioavailability [5]: 21%; CC50 [6]: > 100 µM; AUC [7]: 1110 ng·h/mL; remaining at 0.5 h [8]: 56.4%; Tmax (in vivo): 2 h; remaining at 0.5 h [9]: 60.7%; CC50 [10]: > 100 µM; AUC [11]: 570 ng·h/mL; Cmax [12]: 0.2 µg/h; Activity [13]: > 50 µM; Vd [14]: 6.3 L/kg; CC50 [15]: > 100 µM; CC50 [16]: > 100 µM; half-life [17]: 330 min
7 | CCCCN(CCCC)c1ccc2ncnc(Nc3ccc(F)c(Cl)c3)c2c1 | – | > 25 µM | –
8 | Fc1ccc(CNc2ccc3ncnc(Nc4ccc(F)c(Cl)c4)c3c2)cc1F | 23 µM | 4.6 µM | –
9 | N#Cc1cccc(CNc2cc3c(Nc4ccc(F)c(Cl)c4)ncnc3cc2O)c1 | > 25 µM | > 25 µM | –
10 | O=[N+]([O-])c1cccc(CNc2ccc3ncnc(Nc4ccc(F)c(Cl)c4)c3c2)c1 | > 25 µM | 6.1 µM | –
11 | N#Cc1ccc(CNc2ccc3ncnc(Nc4ccc(C(F)(F)F)cc4)c3c2)cc1 | > 25 µM | 4.1 µM | –
12 | NC(=O)c1cccc(CNc2ccc3ncnc(Nc4ccc(F)c(Cl)c4)c3c2)c1 | – | > 25 µM | –
13 | COc1cccc(CNc2ccc3ncnc(Nc4ccc(Br)cc4)c3c2)c1 | > 25 µM | 7.4 µM | –
14 | COc1cccc(CNc2ccc3ncnc(Nc4ccc(F)cc4)c3c2)c1 | > 25 µM | 22.7 µM | –
15 | COc1cccc(CNc2ccc3ncnc(Nc4cccc(Cl)c4)c3c2)c1 | 23 µM | > 25 µM | –
16 | COc1cc2ncnc(Nc3ccc(F)c(Cl)c3)c2cc1NCc1cccc(C#N)c1 | 13.2 µM | 5.8 µM | –

Row | SMILES | CC50 (Vero) | IC50 [1] | other results
17 | O=[N+]([O-])c1cccc(CNc2ccc3ncnc(Nc4ccc(C(F)(F)F)cc4)c3c2)c1 | > 25 µM | 3.7 µM | –
18 | O=[N+]([O-])c1ccc(CNc2ccc3ncnc(Nc4ccc(C(F)(F)F)cc4)c3c2)cc1 | > 25 µM | 3.3 µM | –
19 | N#Cc1ccccc1CNc1ccc2ncnc(Nc3ccc(F)c(Cl)c3)c2c1 | > 25 µM | > 25 µM | –
20 | Oc1ccccc1CNc1ccc2ncnc(Nc3ccc(F)c(Cl)c3)c2c1 | – | 3.6 µM | –
21 | COc1cccc(CNc2ccc3ncnc(Nc4ccc(F)c(Cl)c4)c3c2)c1 | > 25 µM | 5.6 µM | –
22 | COc1cccc(CNc2ccc3ncnc(Nc4ccc(C(F)(F)F)cc4)c3c2)c1 | > 25 µM | 1.8 µM | –
23 | O=[N+]([O-])c1ccc(CNc2ccc3ncnc(Nc4ccc(F)c(Cl)c4)c3c2)cc1 | > 25 µM | 2.7 µM | –
24 | Fc1ccc(CNc2ccc3ncnc(Nc4ccc(F)c(Cl)c4)c3c2)cc1 | 14.4 µM | 4.6 µM | –
25 | Fc1ccc(Nc2ncnc3ccc(NC4CCCCC4)cc23)cc1Cl | > 25 µM | 15 µM | –
26 | N#Cc1cccc(CNc2ccc3ncnc(Nc4ccc(C(F)(F)F)cc4)c3c2)c1 | > 25 µM | 3.6 µM | –
27 | O=[N+]([O-])c1ccccc1CNc1ccc2ncnc(Nc3ccc(F)c(Cl)c3)c2c1 | > 25 µM | 3.3 µM | –
28 | COc1ccccc1CNc1ccc2ncnc(Nc3ccc(F)c(Cl)c3)c2c1 | > 25 µM | 3.8 µM | –
29 | CC(=O)Nc1ccc2ncnc(Nc3ccc(F)c(Cl)c3)c2c1 | – | > 25 µM | –
30 | COc1cccc(CNc2ccc3ncnc(Nc4cccc(C(C)=O)c4)c3c2)c1 | – | > 25 µM | –
31 | N#Cc1ccccc1CNc1ccc2ncnc(Nc3ccc(C(F)(F)F)cc3)c2c1 | > 25 µM | > 25 µM | –
